Assays:
Rattus norvegicus [1] = assay: Change in systolic blood pressure after iv administration of 1600 ug/Kg in the presence of isoprenaline (agonist) in anesthetized rats; type: functional, Artery
Rattus norvegicus [2] = assay: Change in systolic blood pressure after iv administration of 400 ug/Kg in the presence of adrenaline (agonist) in anesthetized rats; type: functional, Artery
In short: (§1)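 Anesthetized male Wistar rats, two groups of 8, received 400 or 1600 µg/kg iv. Before and after this dose, iv agonist challenges were given: noradrenaline 1 µg/kg, adrenaline, acetylcholine 2.50 µg/kg, or isoprenaline. Systolic/diastolic BP, heart rate and dP/dt responses were recorded before (control) and after dosing; significance was set at p < 0.05 versus control.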

Rattus norvegicus [3] = assay: Change in diastolic blood pressure after iv administration of 1600 ug/Kg in anesthetized rats; type: functional, Artery
In short: (§2)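 Adult male Wistar rats under ip ethylurethane (10% w/v in saline, 1 mL/kg) with tracheal cannula and spontaneous breathing, kept at 37 °C. Arterial BP was recorded by femoral artery catheter; compound in saline (50 µL) was given via femoral vein at 50–3200 µg/kg, ratio 2.0. Peak change is given as mean ± SE, n = 12 (n = 7 at 3200 µg/kg).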

Rattus norvegicus [4] = assay: Change in diastolic blood pressure after iv administration of 1600 ug/Kg in the presence of adrenaline (agonist) in anesthetized rats; type: functional, Artery
In short: (§3)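 Urethane-anesthetized male Wistar rats (16 rats, two equal groups) received 400 or 1600 µg/kg compound iv. Cardiovascular responses to iv agonist boluses (noradrenaline 1 µg/kg, acetylcholine 2.50 µg/kg, adrenaline, isoprenaline) were measured before and after compound dosing. Peak responses are given as mean ± SE; p < 0.05 versus control mean.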

Rattus norvegicus [5] = assay: Change in diastolic blood pressure after iv administration of 3200 ug/Kg in anesthetized rats; type: functional, Artery; in short: as §2
Rattus norvegicus [6] = assay: Change in diastolic blood pressure after iv administration of 400 ug/Kg in the presence of adrenaline (agonist) in anesthetized rats; type: functional, Artery; in short: as §3
Rattus norvegicus [7] = assay: Change in diastolic blood pressure after iv administration of 400 ug/Kg in the presence of isoprenaline (agonist) in anesthetized rats; type: functional, Artery; in short: as §3
Rattus norvegicus [8] = assay: Change in diastolic blood pressure after iv administration of 400 ug/Kg in the presence of noradrenaline (agonist) in anesthetized rats; type: functional, Artery; in short: as §3
Rattus norvegicus [9] = assay: Change in systolic blood pressure after iv administration of 800 ug/Kg compound (treatment with reserpine(5 mg/kg/day for 2 days, ip)in anesthetized rats; type: functional, Artery
In short: (§4)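 Anesthetized rats, n = 6 per group, received iv doses of 200–1600 µg/kg (ratio 2.0) either alone (control) or under pretreatment: continuous iv papaverine infusion 1 mg/kg/min, reserpine 5 mg/kg/day ip for 2 days, or hexamethonium 5 mg/kg iv. Peak changes in BP, heart rate and dP/dt recorded; means ± SE, p < 0.05 versus control.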

Rattus norvegicus [10] = assay: Change in diastolic blood pressure after iv administration of 800 ug/Kg compound (treatment with reserpine(5 mg/kg/day for 2 days, ip)in anesthetized rats; type: functional, Artery
In short: (§5)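 In anesthetized male Wistar rats, responses to iv compound (200–1600 µg/kg, ratio 2.0) were measured alone and under three pretreatments: continuous iv papaverine infusion (1 mg/kg/min), ip reserpine (5 mg/kg/day for 2 days), or iv hexamethonium (5 mg/kg). Peak changes are given as mean ± SE, n = 6 per group; p < 0.05 versus control.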

Rattus norvegicus [11] = assay: Change in diastolic blood pressure after iv administration of 800 ug/Kg in anesthetized rats; type: functional, Artery; in short: as §2
Rattus norvegicus [12] = assay: Change in systolic blood pressure after iv administration of 1600 ug/Kg compound (treatment with reserpine(5 mg/kg/day for 2 days, ip)in anesthetized rats; type: functional, Artery
In short: (§6)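 Urethane-anesthetized male Wistar rats, 6 per group, received iv doses of 200-1600 µg/kg (ratio 2.0) given alone or under a pretreatment. Pretreatments were continuous iv papaverine infusion (1 mg/kg/min), reserpine 5 mg/kg/day ip for 2 days, or hexamethonium 5 mg/kg iv. Peak changes in femoral arterial BP and HR were recorded; values are mean ± SE.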

Rattus norvegicus [13] = assay: Change in diastolic blood pressure after iv administration of 1600 ug/Kg compound (treatment with reserpine(5 mg/kg/day for 2 days, ip)in anesthetized rats; type: functional, Artery; in short: as §5
Rattus norvegicus [14] = assay: Change in heart rate after iv administration of 4.12 uM/kg in anesthetized rats; type: functional
Rattus norvegicus [15] = assay: Change in heart rate after iv administration of 400 ug/kg compound (treatment with hexamethonium (5 mg/kg, iv))in anesthetized rats; type: functional; in short: as §6
Rattus norvegicus [16] = assay: Change in heart rate after iv administration of 400 ug/Kg in the presence of adrenaline (agonist) in anesthetized rats; type: functional; in short: as §3
Rattus norvegicus [17] = assay: Change in heart rate after iv administration of 400 ug/Kg in the presence of isoprenaline (agonist) in anesthetized rats; type: functional; in short: as §3
Rattus norvegicus [18] = assay: Change in heart rate after iv administration of 400 ug/Kg in the presence of noradrenaline (agonist) in anesthetized rats; type: functional
Rattus norvegicus [19] = assay: Change in mean aortic flow after iv administration of 200 ug/Kgin anesthetized rats; type: functional
In short: (§7)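 Male Wistar rats (299 ± 3 g) were anesthetized with ethylurethane ip, tracheally cannulated and breathing spontaneously, at 37 °C, and stabilized for 60 min. Doses of 50-3200 µg/kg (ratio 2.0) in saline were injected by femoral vein, 50 µL each. Recordings: femoral arterial BP, electromagnetic abdominal-aortic flow, SV from integrated pulsatile flow, polygraphic RF. Peak changes, mean ± SE, n = 12 (n = 7 at 3200).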

Rattus norvegicus [20] = assay: Maximum rate of rise of the left ventricular isovolumetric pressure was measured after iv administration of 800 ug/Kg in anesthetized rats; type: functional, Heart left ventricle
In short: (§8)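 Urethane-anesthetized (10% w/v, […] ip in saline) adult male Wistar rats, trachea cannulated, breathing spontaneously, 37 °C. Femoral artery catheter for blood pressure, femoral vein for dosing. Sequential iv doses 50–3200 µg/kg (ratio 2.0) in saline, each given after parameters returned to baseline. Peak changes recorded; means ± SE, n = 12 (n = 7 at 3200 µg/kg).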

Rattus norvegicus [21] = assay: Maximum rate of rise of the left ventricular isovolumetric pressure was measured after iv administration of 1600 ug/Kg in the presence of acetylcholine (agonist) in anesthetized rats; type: functional, Heart left ventricle; in short: as §1
Rattus norvegicus [22] = assay: Maximum rate of rise of the left ventricular isovolumetric pressure was measured after iv administration of 3200 ug/Kg in anesthetized rats; type: functional, Heart left ventricle; in short: as §8
Rattus norvegicus [23] = assay: Maximum rate of rise of the left ventricular isovolumetric pressure after iv administration of 800 ug/Kg compound (treatment with hexamethonium (5 mg/Kg, iv)in anesthetized rats; type: functional, Heart left ventricle; in short: as §4
Rattus norvegicus [24] = assay: Maximum rate of rise of the left ventricular isovolumetric pressure after iv administration of 800 ug/Kg compound (treatment with reserpine(5 mg/kg/day for 2 days, ip)in anesthetized rats; type: functional, Heart left ventricle; in short: as §4
Rattus norvegicus [25] = assay: Maximum rate of rise of the left ventricular isovolumetric pressure was measured after iv administration of 100 ug/Kg in anesthetized rats; type: functional, Heart left ventricle; in short: as §8
Rattus norvegicus [26] = assay: Change in stroke volume after iv administration of 100 ug/Kg in anesthetized rats; type: functional; in short: as §7

Compound: COc1ccc(C2C(c3ccc(OC)c(OC)c3)[C@H](C(=O)NCCCC/N=C(\N)NCC=C(C)C)[C@@H]2C(=O)NCCCC/N=C(\N)NCC=C(C)C)cc1OC (stereo partly drawn) [CARACASANDIAMIDE]
- BP (Rattus norvegicus [1]): -43 mmHg
- BP (Rattus norvegicus [2]): 21 mmHg
- BP (Rattus norvegicus [3]): -43 mmHg
- Change in BP (Rattus norvegicus [3]): -55%
- BP (Rattus norvegicus [4]): 3 mmHg
- BP (Rattus norvegicus [5]): -53 mmHg
- Change in BP (Rattus norvegicus [5]): -68%
- BP (Rattus norvegicus [6]): 5 mmHg
- BP (Rattus norvegicus [7]): -49 mmHg
- BP (Rattus norvegicus [8]): 15 mmHg
- BP (Rattus norvegicus [9]): -11 mmHg
- BP (Rattus norvegicus [10]): -12 mmHg
- BP (Rattus norvegicus [11]): -31 mmHg
- Change in BP (Rattus norvegicus [11]): -40%
- BP (Rattus norvegicus [12]): -16 mmHg
- BP (Rattus norvegicus [13]): -15 mmHg
- Heart rate (Rattus norvegicus [14]): -35 beats min-1
- Heart rate (Rattus norvegicus [15]): -46 beats min-1
- Heart rate (Rattus norvegicus [16]): 24 beats min-1
- Heart rate (Rattus norvegicus [17]): 69 beats min-1
- Heart rate (Rattus norvegicus [18]): 23 beats min-1
- Mean aortic flow (Rattus norvegicus [19]): -14 mL/min
- Change in dP/dt (Rattus norvegicus [20]): 54%
- dP/dt (Rattus norvegicus [20]): 3282 mmHg s-1
- dP/dt (Rattus norvegicus [21]): -6821 mmHg s-1
- Change in dP/dt (Rattus norvegicus [22]): 77%
- dP/dt (Rattus norvegicus [22]): 4708 mmHg s-1
- dP/dt (Rattus norvegicus [23]): 4965 mmHg s-1
- dP/dt (Rattus norvegicus [24]): 720 mmHg s-1
- Change in dP/dt (Rattus norvegicus [25]): 18%
- dP/dt (Rattus norvegicus [25]): 1129 mmHg s-1
- Change in stroke volume (Rattus norvegicus [26]): 10%
- Stroke volume (Rattus norvegicus [26]): 20 µL
